The test system of data set [1] is Human immunodeficiency virus 1. Briefly: Antiviral activity against VSV-G pseudotyped HIV1 harboring wild-type integrase infected in HOS cells pretreated […] for 3 hrs followed by viral infection measured after 48 hrs by luciferase reporter gene assay. The format is functional, cell-based. Particulars: Human immunodeficiency virus 1, HOS. An outline of the steps: (§1)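 Single-round luciferase HIV-1 vector (pNLNgoMIVR−ΔLUC carrying WT or mutant IN) was pseudotyped with VSV-g by calcium phosphate co-transfection of 293 cells, and supernatant was harvested after 48 h. HOS cells were seeded at 4000/well in DMEM with 5% FBS and 5% newborn calf serum. They were pretreated 3 h at 37 °C with 5–0.0001 μM (11 serial dilutions), then infected for 48 h. Luminescence was normalized to untreated cells, and EC50 came from nonlinear regression.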
In general terms: A reporter such as luciferase makes a cellular process visible.

Data set [2] has as its system Human immunodeficiency virus 1. Briefly: Antiviral activity against VSV-G pseudotyped HIV1 harboring integrase Y143R mutant infected in HOS cells pretreated […] for 3 hrs followed by viral infection measured after 48 hrs by luciferase reporter gene assay. It counts as functional, cell-based. The conditions noted are these: Human immunodeficiency virus 1, HOS. The procedure, abridged:
as §1

For data set [3], the system named is Human immunodeficiency virus 1. The experiment in a line: Antiviral activity against VSV-G pseudotyped HIV1 harboring integrase N155H mutant infected in HOS cells pretreated […] for 3 hrs followed by viral infection measured after 48 hrs by luciferase reporter gene assay. Particulars: Human immunodeficiency virus 1, HOS. The format is functional, cell-based. The procedure, abridged: as §1

The test system of data set [4] is Human immunodeficiency virus 1. The experiment in a line: Antiviral activity against VSV-G pseudotyped HIV1 harboring integrase G140S/Q148H double mutant infected in HOS cells pretreated […] for 3 hrs followed by viral infection measured after 48 hrs by luciferase reporter gene assay. It counts as functional, cell-based. The conditions noted are these: Human immunodeficiency virus 1, HOS. The procedure, abridged:
as §1

The subject of data set [5] is HOS. Briefly: Cytotoxicity against HOS cells assessed as reduction in cell viability after 48 hrs by ATPLite luminescence assay. It counts as cell-based. Particulars: human, hos, 48 h. The procedure, abridged: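 HOS cells seeded at 4000 per well the day before, exposed to compounds over 250 to 0.05 μM at 37 °C for 48 h. ATP measured by luminescence after lysis and 20 min signal development at room temperature.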
Background: ATP-based viability assays read luminescence as a measure of living cells.

The test system of data set [6] is Human immunodeficiency virus 1. The experiment in a line: Selectivity ratio of EC50 for VSV-G pseudotyped HIV1 harboring integrase Y143R mutant infected in HOS cells to EC50 for VSV-G pseudotyped HIV1 harboring wild-type integrase infected in HOS cells. The format is functional. An outline of the steps:
(§2)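 Fold change is the EC50 against the mutant-IN vector divided by the EC50 against the WT-IN vector. Both come from the single-round luciferase infectivity assay in HOS cells, with a 3 h compound pretreatment followed by 48 h infection.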

The test system of data set [7] is Human immunodeficiency virus 1. Briefly: Selectivity ratio of EC50 for VSV-G pseudotyped HIV1 harboring integrase N155H mutant infected in HOS cells to EC50 for VSV-G pseudotyped HIV1 harboring wild-type integrase infected in HOS cells. The format is functional. The procedure, abridged: as §2
Data set [8] deals with Human immunodeficiency virus 1. Briefly: Selectivity ratio of EC50 for VSV-G pseudotyped HIV1 harboring integrase G140S/Q148H mutant infected in HOS cells to EC50 for VSV-G pseudotyped HIV1 harboring wild-type integrase infected in HOS cells. The format is functional. An outline of the steps: as §2
The test system of data set [9] is Human immunodeficiency virus 1. The experiment in a line: Antiviral activity against VSV-G pseudotyped HIV1 harboring integrase G118R mutant infected in HOS cells pretreated […] for 3 hrs followed by viral infection measured after 48 hrs by luciferase reporter gene assay. The format is functional, cell-based. Particulars: Human immunodeficiency virus 1, HOS. An outline of the steps:
as §1

In data set [10] the test system is Human immunodeficiency virus 1. Briefly: Antiviral activity against VSV-G pseudotyped HIV1 harboring integrase T66I mutant infected in HOS cells pretreated […] for 3 hrs followed by viral infection measured after 48 hrs by luciferase reporter gene assay. The format is functional, cell-based. Particulars: Human immunodeficiency virus 1, HOS. The procedure, abridged:
as §1

Data set [11] has as its system Human immunodeficiency virus 1. The experiment in a line: Antiviral activity against VSV-G pseudotyped HIV1 harboring integrase E92Q mutant infected in HOS cells pretreated […] for 3 hrs followed by viral infection measured after 48 hrs by luciferase reporter gene assay. The format is functional, cell-based. Particulars: Human immunodeficiency virus 1, HOS. An outline of the steps: as §1

The test system of data set [12] is Human immunodeficiency virus 1. Briefly: Antiviral activity against VSV-G pseudotyped HIV1 harboring integrase R263K mutant infected in HOS cells pretreated […] for 3 hrs followed by viral infection measured after 48 hrs by luciferase reporter gene assay. Particulars: Human immunodeficiency virus 1, HOS. It counts as functional, cell-based. An outline of the steps:
as §1

In data set [13] the test system is Human immunodeficiency virus 1. The experiment in a line: Antiviral activity against VSV-G pseudotyped HIV1 harboring integrase H51Y mutant infected in HOS cells pretreated […] for 3 hrs followed by viral infection measured after 48 hrs by luciferase reporter gene assay. It counts as functional, cell-based. Particulars: Human immunodeficiency virus 1, HOS. An outline of the steps: as §1

The test system of data set [14] is Human immunodeficiency virus 1. The experiment in a line: Antiviral activity against VSV-G pseudotyped HIV1 harboring integrase H51Y/R263K double mutant infected in HOS cells pretreated […] for 3 hrs followed by viral infection measured after 48 hrs by luciferase reporter gene assay. Particulars: Human immunodeficiency virus 1, HOS. The format is functional, cell-based. An outline of the steps: as §1

Data set [15] concerns Human immunodeficiency virus 1. Briefly: Selectivity ratio of EC50 for VSV-G pseudotyped HIV1 harboring integrase G118R mutant infected in HOS cells to EC50 for VSV-G pseudotyped HIV1 harboring wild-type integrase infected in HOS cells. The format is functional. The procedure, abridged: as §2
The test system of data set [16] is Human immunodeficiency virus 1. Briefly: Selectivity ratio of EC50 for VSV-G pseudotyped HIV1 harboring integrase T66I mutant infected in HOS cells to EC50 for VSV-G pseudotyped HIV1 harboring wild-type integrase infected in HOS cells. The format is functional. An outline of the steps: as §2
For data set [17], the system named is Human immunodeficiency virus 1. The experiment in a line: Selectivity ratio of EC50 for VSV-G pseudotyped HIV1 harboring integrase E92Q mutant infected in HOS cells to EC50 for VSV-G pseudotyped HIV1 harboring wild-type integrase infected in HOS cells. It counts as functional. The procedure, abridged:
as §2

Data set [18] deals with Human immunodeficiency virus 1. Briefly: Selectivity ratio of EC50 for VSV-G pseudotyped HIV1 harboring integrase R263K mutant infected in HOS cells to EC50 for VSV-G pseudotyped HIV1 harboring wild-type integrase infected in HOS cells. The format is functional. An outline of the steps:
as §2

The subject of data set [19] is Human immunodeficiency virus 1. The experiment in a line: Selectivity ratio of EC50 for VSV-G pseudotyped HIV1 harboring integrase H51Y mutant infected in HOS cells to EC50 for VSV-G pseudotyped HIV1 harboring wild-type integrase infected in HOS cells. The format is functional. The procedure, abridged:
as §2

Data set [20] deals with Human immunodeficiency virus 1. The experiment in a line: Selectivity ratio of EC50 for VSV-G pseudotyped HIV1 harboring integrase H51Y/R263K double mutant infected in HOS cells to EC50 for VSV-G pseudotyped HIV1 harboring wild-type integrase infected in HOS cells. It counts as functional. The procedure, abridged: as §2
A short description of data set [21]: Inhibition of HIV1 integrase 3' processing activity using 5'-end 32P labeled DNA substrate measured after 2 hrs by PAGE based phosphor imaging method. Also noted: species or system Human immunodeficiency virus 1. The procedure, abridged: (§3)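 Gel-based assay, Mg2+ cofactor: 400 nM integrase with 20 nM DNA substrate 5′-32P-labeled on transferred strand in 50 mM MOPS pH 7.2, 7.5 mM MgCl2, 14 mM 2-mercaptoethanol, inhibitor or DMSO; 2 h at 37 °C. Stopped with formamide/SDS loading buffer; products resolved on 16% denaturing polyacrylamide gels, quantified by phosphorimaging.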

Data set [22] is described as follows: Inhibition of HIV1 integrase strand transfer activity using 5'-end 32P labeled DNA substrate measured after 2 hrs by PAGE based phosphor imaging method. Further details: species or system Human immunodeficiency virus 1. An outline of the steps:
as §3

The results in this text go back to ChEMBL document CHEMBL4038328, “Structure-Guided Optimization of HIV Integrase Strand Transfer Inhibitors” (J Med Chem, 2017).

The structures appear in SMILES notation.

For orientation: EC50 means the concentration at which the effect is half-maximal. The CC50 is the concentration at which the toxic effect on the cells reaches its halfway point. The term IC50 denotes the concentration that gives 50% inhibition. Read a high IC50 as weaker potency.

As to `CC(=O)OCCCCCc1cnc2c(c1)c(NCCO)c(C(=O)NCc1ccc(F)cc1F)c(=O)n2O`, the EC50 in [1] stood at 5.3 nM; in data set [2] it was 4.1 nM; in data set [3], 10 nM; in data set [4], 5.3 nM; in data set [9], 15 nM; in [10], 1.2 nM. Further, the EC50 stood at 3.8 nM in data set [11], 3.6 nM in [12], 7.4 nM in data set [13] and 15 nM in [14]. The CC50 in [5] was > 100000 nM. In addition, the “Ratio EC50” value is reported as 0.8 in [6]; 2 in data set [7]; 1 in [8]; 3 in data set [15]; 0.2 in data set [16]; 0.7 in data set [17]. In addition, the “Ratio EC50” value was determined as 0.7 in [18], 1 in data set [19] and 3 in data set [20].

For `CC(=O)OCCCc1cnc2c(c1)c(N)c(C(=O)NCc1ccc(F)cc1F)c(=O)n2O`, the IC50 in data set [21] is 14300 nM; in data set [22] it was 10 nM. Also, the EC50 in [1] turned out to be 1.4 nM; in [2], 2.9 nM; in [3], 5.4 nM; in data set [4], 13 nM; in [9], 5.9 nM; in data set [10] it was 0.75 nM. Besides, the EC50 is 1.2 nM in [11], 1.8 nM in data set [12], 0.8 nM in [13] and 3.9 nM in data set [14]. In data set [5], the CC50 is > 250000 nM. Further, the “Ratio EC50” value in data set [6] is 2; in data set [7] it was 4; in data set [8] it was 9; in [15] it was 4; in data set [16], 0.5; in data set [17] it was 1. For the same compound, the “Ratio EC50” value in data set [18] was found to be 1; in data set [19], 0.6; in [20], 3.

As for `O=C(NCc1ccc(F)cc1F)c1c(NCCO)c2cc(CCCCCO)cnc2n(O)c1=O`, the IC50 in data set [21] stood at 4000 nM; in data set [22] it was 2.5 nM. Also, the EC50 was 13 nM in data set [1]; 12 nM in data set [2]; 15 nM in data set [3]; 16 nM in [4]; 24 nM in data set [9]; 1.9 nM in [10]. Moreover, the EC50 in [11] turned out to be 6.5 nM; in data set [12], 18 nM; in [13], 11 nM; in data set [14] it was 31 nM. The CC50 in data set [5] is > 250000 nM. Further, the “Ratio EC50” value was 0.9 in data set [6]; 1 in [7]; 1 in data set [8]; 2 in [15]; 0.1 in data set [16]; 0.5 in data set [17]. The figures for the “Ratio EC50” value in data set [18], in data set [19] and in data set [20] were 1, 0.8 and 2, respectively.

For the compound `COC(=O)CCc1cnc2c(c1)c(NCCO)c(C(=O)NCc1ccc(F)cc1F)c(=O)n2O`, the IC50 in data set [21] was found to be 3200 nM; in data set [22], 3.1 nM. The half-maximal effective concentration (EC50) was determined as 4.1 nM in data set [1]; 3.8 nM in data set [2]; 3.9 nM in [3]; 16 nM in data set [4]; 4.8 nM in data set [9]; 0.62 nM in [10]. Further, the EC50 was determined as 2.7 nM in data set [11], 6.5 nM in data set [12], 6.9 nM in [13] and 2.5 nM in data set [14]. In addition, in [5], the CC50 is > 250000 nM. Besides, the “Ratio EC50” value is given as 0.9 in data set [6]; 1 in data set [7]; 4 in data set [8]; 1 in data set [15]; 0.2 in data set [16]; 0.7 in [17]. Further, the figures for the “Ratio EC50” value in [18], in [19] and in data set [20] were 2, 2 and 0.9, respectively.
